The record followed here is PubChem BioAssay AID624025 (Broad Institute, 2012).

Several values for one entry are separate records, joined by “and”; a condition that tells them apart may be missing. Identical values can stand only once. Activity calls are given as the source filed them.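 How the source made its calls: active means compounds whose fitted half-maximal growth inhibition dose lies at or below twice the top tested dose; inconclusive means flat curve with 30 to 70% growth loss, or bad fit; inactive means the rest.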

Test system in the first experiment: not listed separately
Nature of the experiment: S. cerevisiae growth inhibition in glucose medium, dose response, OD600, powder samples, set 4 (AID 624025). The following applies: S. cerevisiae growth in glucose, OD600, 48 h; at 3 µM (top of the series). The method, boiled down: (§1)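 Incubation: 48 h static incubation at 30 °C, humidified. Material: Saccharomyces cerevisiae yeast cells, growth in glucose medium. Signal: optical density at 600 nm. Doses: pin-transferred compounds.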
For `CCOC(=O)N1C(=O)C2(CCCCC2)N(c2ccccc2)C1=S`, the activity change, negative = inhibition was -5.67% (inactive). As for `CCOC(=O)N1C(=O)C2(CCCCC2)N(c2cccc(C)c2)C1=S`, the activity change, negative = inhibition was -12.2% (inactive). Turning to `CCOC(=O)N1C(=O)C2(CCCCC2)N(c2ccc(C#N)cc2)C1=S`, the activity change, negative = inhibition was -20.2% (inactive).

As for `CCOC(=O)N1C(=O)C2(CCCCC2)N(c2ccc(C)cc2)C1=S`, the activity change, negative = inhibition was -14.8% (inactive) and -15% (inactive). As to `CCOC(=O)N1C(=O)C2(CCCCC2)N(c2ccc(F)cc2)C1=S`, the activity change, negative = inhibition is -7.11% (inactive). Regarding `C/C=C/[C@@H]1[C@H]2C[C@@H](C)CC[C@@H]2C(C)=C[C@H]1C(=O)c1c(O)c(-c2ccc(O)cc2)c[nH]c1=O`, the activity change, negative = inhibition was -15.3% (inactive). The same measure, in the same setting: to `CCOC(=O)N1C(=O)C2(CCCCC2)N(c2ccc(Cl)cc2)C1=S` belongs 0.052% (inactive).

In the next experiment the test system is S. cerevisiae growth in glucose, OD600, 48 h. The experiment is described as above.
Conditions: not given
In outline: as §1
The term AC50 denotes the midpoint of the concentration-response curve, whichever way the signal moves. `CC1/C=C/C=C\C=C\C=C\C=C\C=C\C=C\C(O[C@H]2OC(C)C(O)C(N)C2O)CC2OC(O)(CC(O)CC(O)C(O)CCC(O)CC(O)CC(=O)OC(C)C(C)C1O)CC(O)C2C(=O)O` (stereo partly drawn): the AC50 was 0.527 µM.
